Data taken from ChEMBL document CHEMBL3112537, “A novel series of 6-substituted 3-(pyrrolidin-1-ylmethyl)chromen-2-ones as selective monoamine oxidase (MAO) A inhibitors” (Eur J Med Chem, 2014).
pIC50: −log10 of the molar value.

Assays:
[1] = target: D(2) dopamine receptor (Homo sapiens, UniProt P14416); assay: Antagonist activity at dopamine D2 receptor (unknown origin) expressed in HEK cells co-expressing Gqi5 assessed as inhibition of dopamine-induced effect by FLIPR assay; format: cell-based, HEK293
Chain of D(2) dopamine receptor (P14416 whole entry): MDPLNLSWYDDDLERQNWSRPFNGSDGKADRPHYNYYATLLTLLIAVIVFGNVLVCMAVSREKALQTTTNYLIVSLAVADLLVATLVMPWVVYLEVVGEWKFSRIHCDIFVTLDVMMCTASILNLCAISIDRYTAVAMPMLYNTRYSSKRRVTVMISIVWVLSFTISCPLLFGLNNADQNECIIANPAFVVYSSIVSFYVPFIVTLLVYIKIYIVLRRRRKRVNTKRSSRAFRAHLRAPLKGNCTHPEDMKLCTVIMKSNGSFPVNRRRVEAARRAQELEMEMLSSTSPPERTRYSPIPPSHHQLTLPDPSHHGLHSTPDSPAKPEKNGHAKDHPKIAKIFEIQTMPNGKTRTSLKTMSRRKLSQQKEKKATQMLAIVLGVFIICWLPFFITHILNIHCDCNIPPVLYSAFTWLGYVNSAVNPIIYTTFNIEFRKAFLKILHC

[2] = system: Rattus norvegicus; assay: In vivo inhibition of MAO-A in Sprague-Dawley rat assessed as 5-hydroxyindoleacetic acid in brain striatum at 100 umol/kg, sc after 1 hr by HPLC/EC analysis relative to control; format: functional; design: scale not given: the % may be the effect or the level left
Procedure, shortened: (§1)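 Freely moving rats dosed subcutaneously and sacrificed 1 h later. Striatal DOPAC, 3-MT and 5-HIAA were measured post mortem and expressed as % of saline control (n = 4). Significance was by Student's t-test, P < 0.05.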

[3] = system: Rattus norvegicus; assay: In vivo inhibition of MAO-A in Sprague-Dawley rat assessed as 3,4-dihydroxyphenylacetic acid level in brain striatum at 100 umol/kg, sc after 1 hr by HPLC/EC analysis relative to control; format: functional; design: scale not given: the % may be the effect or the level left; procedure, shortened: as §1
[4] = target: T1, Amine oxidase [flavin-containing] A (Homo sapiens, UniProt P21397); assay: Inhibition of human recombinant MAO-A assessed as kynuramine oxidation to 4-hydroxyquinoline after 40 mins by LC-MS/MS analysis
T1 sequence (P21397 whole entry): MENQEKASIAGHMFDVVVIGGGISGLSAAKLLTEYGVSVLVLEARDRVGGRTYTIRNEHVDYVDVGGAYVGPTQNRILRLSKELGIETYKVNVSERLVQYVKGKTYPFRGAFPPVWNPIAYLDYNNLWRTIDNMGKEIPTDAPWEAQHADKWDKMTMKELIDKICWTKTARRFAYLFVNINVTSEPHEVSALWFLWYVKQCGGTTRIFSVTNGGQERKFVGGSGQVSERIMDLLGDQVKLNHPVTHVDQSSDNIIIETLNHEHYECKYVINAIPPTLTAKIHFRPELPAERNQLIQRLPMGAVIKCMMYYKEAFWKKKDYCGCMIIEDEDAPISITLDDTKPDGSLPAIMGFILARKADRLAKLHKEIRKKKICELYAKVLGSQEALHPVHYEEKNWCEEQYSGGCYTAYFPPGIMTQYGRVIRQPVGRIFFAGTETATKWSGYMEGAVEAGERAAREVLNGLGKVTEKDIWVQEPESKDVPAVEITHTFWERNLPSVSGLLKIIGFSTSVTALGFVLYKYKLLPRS
Procedure, shortened: (§2)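 Human MAO A and MAO B inhibition using kynuramine as a mixed substrate for both isoforms. IC50 is given as the mean ± SE of duplicate determinations.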

[5] = target: T2, Amine oxidase [flavin-containing] B (Homo sapiens, UniProt P27338); assay: Inhibition of human recombinant MAO-B assessed as kynuramine oxidation to 4-hydroxyquinoline after 40 mins by LC-MS/MS analysis; procedure, shortened: as §2
T2 sequence (P27338 whole entry): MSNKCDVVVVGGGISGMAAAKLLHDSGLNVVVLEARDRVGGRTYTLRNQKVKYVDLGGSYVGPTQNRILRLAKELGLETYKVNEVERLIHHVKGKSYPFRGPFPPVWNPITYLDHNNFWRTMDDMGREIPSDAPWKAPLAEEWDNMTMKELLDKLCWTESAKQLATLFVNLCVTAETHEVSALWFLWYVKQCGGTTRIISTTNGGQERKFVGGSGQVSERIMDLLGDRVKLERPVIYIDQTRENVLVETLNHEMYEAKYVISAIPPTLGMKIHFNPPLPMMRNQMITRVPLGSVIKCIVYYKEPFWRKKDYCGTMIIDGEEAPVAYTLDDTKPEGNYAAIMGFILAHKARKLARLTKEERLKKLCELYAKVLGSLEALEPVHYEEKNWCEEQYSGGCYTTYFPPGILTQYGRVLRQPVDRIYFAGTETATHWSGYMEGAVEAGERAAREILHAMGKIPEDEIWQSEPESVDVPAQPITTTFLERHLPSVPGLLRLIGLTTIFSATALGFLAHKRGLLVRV

[6] = system: Rattus norvegicus; assay: In vivo inhibition of MAO-A in Sprague-Dawley rat assessed as 3-methoxytyramine level in brain striatum at 100 umol/kg, sc after 1 hr by HPLC/EC analysis relative to control; format: functional; design: scale not given: the % may be the effect or the level left; procedure, shortened: as §1
[7] = target: T3, 5-hydroxytryptamine receptor 1A (Homo sapiens) (UniProt P08908); assay: Displacement of [3H]8-OH-DPAT from human 5-HT1A receptor at 1 uM relative to control
T3 sequence (whole entry): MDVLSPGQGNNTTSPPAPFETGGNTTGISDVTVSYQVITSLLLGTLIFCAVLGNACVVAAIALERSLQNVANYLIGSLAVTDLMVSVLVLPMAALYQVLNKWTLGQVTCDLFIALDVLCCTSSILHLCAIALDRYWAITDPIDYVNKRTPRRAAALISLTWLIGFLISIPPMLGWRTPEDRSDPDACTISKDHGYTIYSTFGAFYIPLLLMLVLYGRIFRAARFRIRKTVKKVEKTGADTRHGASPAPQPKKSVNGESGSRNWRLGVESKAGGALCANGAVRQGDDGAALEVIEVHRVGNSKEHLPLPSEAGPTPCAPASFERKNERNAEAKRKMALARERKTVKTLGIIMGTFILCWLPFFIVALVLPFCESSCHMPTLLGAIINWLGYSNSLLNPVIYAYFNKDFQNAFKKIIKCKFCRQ
Procedure, shortened: (§3)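 Competition binding run by a contract lab, read as % inhibition of control specific binding at a single test concentration. Radioligand per target: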

[8] = target: Sodium-dependent dopamine transporter (Homo sapiens) (UniProt Q01959); assay: Displacement of [3H]BTCP from human dopamine transporter at 1 uM relative to control; procedure, shortened: as §3
Chain of Sodium-dependent dopamine transporter (Homo sapiens) (Q01959 whole entry): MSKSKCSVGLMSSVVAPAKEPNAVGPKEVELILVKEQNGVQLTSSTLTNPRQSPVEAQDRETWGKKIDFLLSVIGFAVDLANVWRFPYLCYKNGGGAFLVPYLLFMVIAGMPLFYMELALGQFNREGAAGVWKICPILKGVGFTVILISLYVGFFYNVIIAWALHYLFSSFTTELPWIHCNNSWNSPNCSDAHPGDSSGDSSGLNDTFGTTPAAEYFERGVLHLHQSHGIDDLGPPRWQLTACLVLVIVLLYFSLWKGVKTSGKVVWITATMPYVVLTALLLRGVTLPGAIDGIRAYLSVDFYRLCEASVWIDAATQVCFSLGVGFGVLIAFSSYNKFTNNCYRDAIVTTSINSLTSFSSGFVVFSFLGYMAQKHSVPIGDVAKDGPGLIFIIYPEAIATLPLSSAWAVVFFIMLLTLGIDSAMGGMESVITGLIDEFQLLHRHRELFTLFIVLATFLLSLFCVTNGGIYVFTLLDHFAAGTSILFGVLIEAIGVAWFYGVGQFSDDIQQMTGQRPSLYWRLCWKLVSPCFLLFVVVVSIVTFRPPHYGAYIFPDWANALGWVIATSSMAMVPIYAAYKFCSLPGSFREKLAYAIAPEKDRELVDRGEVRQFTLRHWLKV

[9] = species on record: Homo sapiens; assay: Selectivity index, ratio of IC50 for human recombinant MAO-B to IC50 for human recombinant MAO-A
Procedure, shortened: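 Selectivity index for MAO A = IC50(MAO B)/IC50(MAO A), with both human isoforms assayed against kynuramine substrate.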

[10] = target: Adrenergic receptor alpha-1 (Rattus norvegicus) (UniProt P15823+P23944+P43140); assay: Displacement of [3H]-prazosin from rat alpha-1 adrenergic receptor at 1 uM relative to control; procedure, shortened: as §3
[11] = target: 5-hydroxytryptamine receptor 2A (Homo sapiens) (UniProt P28223); assay: Displacement of [3H]-ketanserin from human 5-HT2A receptor at 1 uM relative to control; procedure, shortened: as §3
Chain of 5-hydroxytryptamine receptor 2A (Homo sapiens) (P28223 whole entry): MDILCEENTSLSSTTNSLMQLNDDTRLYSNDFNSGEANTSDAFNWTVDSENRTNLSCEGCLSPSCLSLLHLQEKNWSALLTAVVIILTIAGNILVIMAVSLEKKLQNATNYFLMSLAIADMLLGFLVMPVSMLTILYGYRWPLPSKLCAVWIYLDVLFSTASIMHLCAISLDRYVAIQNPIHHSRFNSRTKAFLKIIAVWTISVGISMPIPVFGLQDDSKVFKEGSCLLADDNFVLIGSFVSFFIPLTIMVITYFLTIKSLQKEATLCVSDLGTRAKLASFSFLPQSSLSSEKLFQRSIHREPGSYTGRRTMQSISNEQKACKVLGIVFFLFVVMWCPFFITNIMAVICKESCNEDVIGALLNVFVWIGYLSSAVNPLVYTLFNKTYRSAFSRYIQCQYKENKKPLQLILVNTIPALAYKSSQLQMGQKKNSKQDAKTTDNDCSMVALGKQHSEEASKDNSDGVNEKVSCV

[12] = target: Histamine H1 receptor (Homo sapiens) (UniProt P35367); assay: Displacement of histamine from human histamine H1 receptor at 1 uM relative to control; procedure, shortened: as §3
Chain of Histamine H1 receptor (Homo sapiens) (P35367 whole entry): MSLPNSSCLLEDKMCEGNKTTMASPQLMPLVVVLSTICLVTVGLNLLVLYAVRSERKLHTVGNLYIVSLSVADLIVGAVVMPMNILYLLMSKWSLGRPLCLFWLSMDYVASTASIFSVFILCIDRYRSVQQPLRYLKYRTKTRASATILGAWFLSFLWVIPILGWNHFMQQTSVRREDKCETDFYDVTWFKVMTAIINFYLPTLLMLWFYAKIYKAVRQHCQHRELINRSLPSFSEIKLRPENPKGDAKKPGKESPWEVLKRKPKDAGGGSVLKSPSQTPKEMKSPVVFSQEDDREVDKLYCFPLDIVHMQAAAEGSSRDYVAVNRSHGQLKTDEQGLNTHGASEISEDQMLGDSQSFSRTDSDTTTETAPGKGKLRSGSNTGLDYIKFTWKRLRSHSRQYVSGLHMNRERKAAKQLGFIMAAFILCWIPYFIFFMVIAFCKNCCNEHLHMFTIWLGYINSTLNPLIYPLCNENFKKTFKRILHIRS

[13] = target: Sodium-dependent serotonin transporter (Homo sapiens) (UniProt P31645); assay: Displacement of [3H]-imipramine from human serotonin transporter at 1 uM relative to control; procedure, shortened: as §3
Chain of Sodium-dependent serotonin transporter (Homo sapiens) (P31645 whole entry, looked up): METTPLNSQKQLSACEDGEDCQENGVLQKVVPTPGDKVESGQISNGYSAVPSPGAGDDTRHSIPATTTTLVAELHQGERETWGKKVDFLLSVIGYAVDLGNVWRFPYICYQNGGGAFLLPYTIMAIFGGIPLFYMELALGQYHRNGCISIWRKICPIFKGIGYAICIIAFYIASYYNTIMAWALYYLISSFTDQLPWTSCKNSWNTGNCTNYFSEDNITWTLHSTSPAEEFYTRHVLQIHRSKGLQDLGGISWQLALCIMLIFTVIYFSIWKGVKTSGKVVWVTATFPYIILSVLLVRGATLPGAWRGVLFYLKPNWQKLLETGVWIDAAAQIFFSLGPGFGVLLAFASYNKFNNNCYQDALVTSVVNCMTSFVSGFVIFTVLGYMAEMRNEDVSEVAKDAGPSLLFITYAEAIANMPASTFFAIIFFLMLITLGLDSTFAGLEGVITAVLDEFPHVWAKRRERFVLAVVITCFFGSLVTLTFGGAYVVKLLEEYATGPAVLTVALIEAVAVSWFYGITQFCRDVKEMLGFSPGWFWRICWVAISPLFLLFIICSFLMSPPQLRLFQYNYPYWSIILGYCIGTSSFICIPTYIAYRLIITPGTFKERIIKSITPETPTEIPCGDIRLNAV

[14] = target: Sodium-dependent noradrenaline transporter (Homo sapiens) (UniProt P23975); assay: Displacement of [3H]-nisoxetin from human norepinephrine transporter at 1 uM relative to control; procedure, shortened: as §3
Chain of Sodium-dependent noradrenaline transporter (Homo sapiens) (P23975 whole entry): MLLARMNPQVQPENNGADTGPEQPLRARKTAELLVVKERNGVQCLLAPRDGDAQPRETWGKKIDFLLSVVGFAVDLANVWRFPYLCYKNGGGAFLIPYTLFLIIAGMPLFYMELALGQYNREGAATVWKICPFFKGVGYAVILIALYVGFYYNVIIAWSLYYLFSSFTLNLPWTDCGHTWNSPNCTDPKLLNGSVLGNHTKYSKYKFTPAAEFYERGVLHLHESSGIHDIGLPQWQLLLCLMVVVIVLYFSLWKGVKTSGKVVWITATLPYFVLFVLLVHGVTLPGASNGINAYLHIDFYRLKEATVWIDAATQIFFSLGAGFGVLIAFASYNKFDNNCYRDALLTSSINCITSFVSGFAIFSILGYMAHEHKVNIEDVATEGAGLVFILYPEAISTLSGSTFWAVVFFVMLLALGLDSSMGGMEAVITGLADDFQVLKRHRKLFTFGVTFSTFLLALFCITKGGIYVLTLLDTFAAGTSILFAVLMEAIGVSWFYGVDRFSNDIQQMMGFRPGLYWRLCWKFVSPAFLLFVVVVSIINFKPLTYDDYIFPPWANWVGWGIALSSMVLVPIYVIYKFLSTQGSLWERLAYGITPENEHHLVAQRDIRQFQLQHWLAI

[15] = target: Adrenergic receptor alpha-2 (Rattus norvegicus) (UniProt P22086+P19328+P22909); assay: Displacement of [3H]-RX-821002 from rat alpha-2 adrenergic receptor at 1 uM relative to control; procedure, shortened: as §3
[16] = Metabolic stability in rat liver microsomes assessed as compound remaining at 5 uM after 60 mins by LC-MS/MS analysis; format: ADME; details: read-out: Stability
Procedure, shortened: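 Incubation with rat liver microsomes, read as % of compound remaining after 60 min.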

[17] = Aqueous solubility of the compound in saline solution; format: physicochemical
[18] = system: Rattus norvegicus; assay: In vivo inhibition of MAO-A in Sprague-Dawley rat assessed as 3-methoxytyramine level in brain striatum at 37 umol/kg, sc after 1 hr by HPLC/EC analysis relative to control; format: functional; design: scale not given: the % may be the effect or the level left; procedure, shortened: as §1
[19] = system: Rattus norvegicus; assay: In vivo inhibition of MAO-A in Sprague-Dawley rat assessed as 3,4-dihydroxyphenylacetic acid level in brain striatum at 37 umol/kg, sc after 1 hr by HPLC/EC analysis relative to control; format: functional; design: scale not given: the % may be the effect or the level left; procedure, shortened: as §1
[20] = system: Rattus norvegicus; assay: In vivo inhibition of MAO-A in Sprague-Dawley rat assessed as 5-hydroxyindoleacetic acid in brain striatum at 37 umol/kg, sc after 1 hr by HPLC/EC analysis relative to control; format: functional; design: scale not given: the % may be the effect or the level left; procedure, shortened: as §1
[21] = system: Rattus norvegicus; assay: In vivo inhibition of MAO-A in Sprague-Dawley rat assessed as 3-methoxytyramine level in brain striatum at 53 umol/kg, sc after 1 hr by HPLC/EC analysis relative to control; format: functional; design: scale not given: the % may be the effect or the level left
Procedure, shortened: (§4)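 Freely moving rats were given a subcutaneous dose and sacrificed 1 h later. Striatal DOPAC, 3-MT and 5-HIAA were measured post mortem and expressed as % of saline control (n = 4). Significance was tested by Student's t-test (P < 0.05).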

[22] = system: Rattus norvegicus; assay: In vivo inhibition of MAO-A in Sprague-Dawley rat assessed as 5-hydroxyindoleacetic acid in brain striatum at 53 umol/kg, sc after 1 hr by HPLC/EC analysis relative to control; format: functional; design: scale not given: the % may be the effect or the level left; procedure, shortened: as §4
[23] = system: Rattus norvegicus; assay: In vivo inhibition of MAO-A in Sprague-Dawley rat assessed as 3,4-dihydroxyphenylacetic acid level in brain striatum at 53 umol/kg, sc after 1 hr by HPLC/EC analysis relative to control; format: functional; design: scale not given: the % may be the effect or the level left; procedure, shortened: as §4

Compound	pIC50 [1]	Activity [2] [%]	Activity [3] [%]	pIC50 [4]	pIC50 [5]	Activity [6] [%]	other results
O=c1oc2ccc(C(F)(F)F)cc2cc1CN1CCCC1 [listing 1 of 2 here]	< 4.52	104	77	5.07	< 4.00	88	
COc1ccc2oc(=O)c(CN3CCCC3)cc2c1	< 4.52	90	65	5.35	< 4.00	129	
O=c1oc2ccc(C(F)(F)F)cc2cc1CN1CCCC1 [listing 2 of 2 here]							inhibition [7]: 8%; inhibition [8]: 8%; Ratio IC50 [9]: > 11.8; inhibition [10]: 4%; inhibition [11]: 20%; inhibition [12]: 4%; inhibition [13]: -4%; inhibition [14]: 1%; inhibition [15]: 20%
O=c1oc2ccc(OC(F)(F)F)cc2cc1CN1CCCC1	< 4.59			5.37	< 4.00		remaining at 1 h, 5 µM [16]: 3%; Ratio IC50 [9]: > 23.5
O=c1oc2ccc(OCc3ccccc3)cc2cc1CN1CCCC1				< 4.00	< 4.00		
Cl.Nc1ccc2oc(=O)c(CN3CCCC3)cc2c1							solubility [17]: > 5000 µg/mL
O=c1oc2ccccc2cc1CN1CCCC1 [listing 1 of 2 here]							Ratio IC50 [9]: > 15.8
O=c1oc2ccccc2cc1CN1CCCC1 [listing 2 of 2 here]		106	58	5.20	< 4.00	164	remaining at 1 h, 5 µM [16]: < 5%
Cl.O=c1oc2ccc(C(F)(F)F)cc2cc1CN1CCCC1							solubility [17]: > 5000 µg/mL
O=C(NCCN1CCOCC1)c1ccc(Cl)cc1 [MOCLOBEMIDE]							Activity [18]: 398%; Activity [19]: 18%; Activity [20]: 80%
Br.O=c1oc2ccc(O)cc2cc1CN1CCCC1							solubility [17]: > 5000 µg/mL
O=c1oc2ccc([N+](=O)[O-])cc2cc1CN1CCCC1	< 4.52	118	105	< 4.00	< 4.00	75	
C#CCN(C)[C@H](C)Cc1ccccc1 [SELEGILINE]							Activity [21]: 146%; Activity [22]: 96%; Activity [23]: 36%
